Measured values published in ChEMBL document CHEMBL1141534, “Synthesis of all stereoisomers of 3-hydroxypipecolic acid and 3-hydroxy-4,5-dehydropipecolic acid and their evaluation as glycosidase inhibitors” (Bioorg Med Chem Lett, 2008).

Experiments:
[1] = biological target: T1, Beta-glucuronidase (Bos taurus) (UniProt A3KMY8); experiment: Inhibition of bovine liver beta-glucuronidase; parameters: concentration or dose not given beside the values; conditions: concentration not given here
T1 sequence (whole entry): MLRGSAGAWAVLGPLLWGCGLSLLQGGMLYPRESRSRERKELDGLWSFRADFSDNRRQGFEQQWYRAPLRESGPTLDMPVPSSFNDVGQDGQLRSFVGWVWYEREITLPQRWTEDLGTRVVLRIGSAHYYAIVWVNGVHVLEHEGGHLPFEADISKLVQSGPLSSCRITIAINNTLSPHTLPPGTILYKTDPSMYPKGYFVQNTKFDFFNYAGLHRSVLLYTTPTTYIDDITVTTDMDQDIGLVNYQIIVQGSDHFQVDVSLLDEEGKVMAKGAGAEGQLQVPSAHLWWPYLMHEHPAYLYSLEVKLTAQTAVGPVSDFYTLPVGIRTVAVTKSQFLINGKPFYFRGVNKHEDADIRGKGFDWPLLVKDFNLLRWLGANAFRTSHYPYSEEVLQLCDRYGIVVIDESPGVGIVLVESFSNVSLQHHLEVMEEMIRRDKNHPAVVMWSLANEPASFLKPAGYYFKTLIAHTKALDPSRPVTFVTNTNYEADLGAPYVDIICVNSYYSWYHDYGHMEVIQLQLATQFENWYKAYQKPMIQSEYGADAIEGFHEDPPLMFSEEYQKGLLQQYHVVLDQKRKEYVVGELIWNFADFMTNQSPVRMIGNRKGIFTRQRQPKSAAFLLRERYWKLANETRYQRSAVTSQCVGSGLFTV
Method in brief: (§1)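 Enzyme activity was measured with the matching p-nitrophenyl glycoside as substrate at 10 mM, at each enzyme's optimum pH, with a suitable amount of enzyme per reaction. For line 4, the α-N-acetylgalactosaminidase came from chicken liver.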

[2] = test system: Escherichia coli; experiment: Inhibition of Escherichia coli beta-glucuronidase; parameters: concentration or dose not given beside the values; conditions: concentration not given here; method in brief: as §1
[3] = species: Bos taurus; experiment: (§2) Inhibition of bovine kidney beta-N-acetylglucosaminidase; parameters: concentration or dose not given beside the values; conditions: concentration not given here; method in brief: as §1
[4] = test system: alpha-N-acetylgalactosaminidase (Gallus gallus); experiment: Inhibition of chick liver alpha-N-acetylgalactosaminidase; parameters: concentration or dose not given beside the values; conditions: concentration not given here
[5] = as §2; parameters: species or system Bos taurus; method in brief: as §1

| Structure (SMILES) | inhibition [1] | inhibition [2] | inhibition [3] | inhibition [4] | IC50 [5] |
| --- | --- | --- | --- | --- | --- |
| O=C(O)[C@H]1NCCC[C@H]1O | 0.18% | 24% | 20% | 2.5% |  |
| O=C(O)[C@H]1NCC=C[C@H]1O | 8.6% | 3.3% | 7.3% | 0.2% |  |
| O=C(O)[C@@H]1NCCC[C@@H]1O | 15% | 23% | 47% | 3.2% |  |
| O=C(O)[C@H]1NCC=C[C@@H]1O | 19% | 2% | 58% | 25% | 720 µM |
| O=C(O)[C@@H]1NCC=C[C@H]1O | 0.2% | 0.9% | 15% | 3.2% |  |

Further lines, results first:

| inhibition [1] | inhibition [2] | inhibition [3] | inhibition [4] | IC50 [5] | Structure (SMILES) |
| --- | --- | --- | --- | --- | --- |
| 0.89% | 31% | 38% | 5.2% |  | O=C(O)[C@H]1NCCC[C@@H]1O |
| 0.62% | 20% | 32% | 1.3% |  | O=C(O)[C@@H]1NCCC[C@H]1O |
| 10% | 0.9% | 0.8% | 1.3% |  | O=C(O)[C@@H]1NCC=C[C@@H]1O |
